From ChEMBL document CHEMBL1122644, “Ring-substituted 1,2-dialkylated 1,2-bis(hydroxyphenyl)ethanes. 2. Synthesis and estrogen receptor binding affinity of 4,4'-, 5,5'-, and 6,6'-disubstituted metahexestrols” (J Med Chem, 1984)

Columns and labels:
[1] = biological target: Estrogen receptor (Bos taurus) (UniProt Q9XSB5+P49884); test: Relative binding affinity for calf uterine estrogen receptor is the ratio of molar concentrations of 17-beta-estradiol and compound required to decrease amount of bound [3H]-E2 by 50% X 100.; assay type: protein assay
Summary of the method: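 Calf uterine cytosol incubated with [3H]estradiol and competitor at 4 °C for 16 h. Free ligand removed with dextran-coated charcoal, then centrifuged and a supernatant aliquot counted. Six competitor concentrations chosen to span 50% competition on a semilog plot. Molar concentrations of unlabeled estradiol and test compound giving 50% reduction in binding were read from the plot.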

[2] = biological target: T1, Estrogen receptor (Mus musculus) (UniProt O08537+P19785); test: Estrogenic activity in mouse uterotrophic assay at 8 ug; assay type: functional
Summary of the method: (§1)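 Uterotrophic test in 20-day-old immature female NMRI mice (14.5 ± 1.2 g), 10 per group. Daily s.c. injections of compound in 0.1 mL olive oil for 3 days. Uteri excised 24 h after final dose, Bouin-fixed, washed, dried and weighed to measure stimulation of uterine growth.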

[3] = biological target: T1, Estrogen receptor (Mus musculus); test: Anti-estrogenic activity as inhibition of estrone-stimulated uterine growth in mice at 25 mg/kg; assay type: functional, organism-based; design: dose 25 mg/kg
Summary of the method: (§2)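 Immature female NMRI mice, 20 days old (14.5 ± 1.2 g), randomized into groups of 10. Test compound in olive oil (0.1 mL) given subcutaneously daily for 3 days alongside estrone stimulation. Uteri removed 24 h after last injection, fixed in Bouin's solution, washed, dried and weighed. Readout is inhibition of estrone-stimulated uterine growth.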

[4] = biological target: T1, Estrogen receptor (Mus musculus); test: Estrogenic activity in mouse uterotrophic assay at 80 ug; assay type: functional; summary of the method: as §1
[5] = biological target: T1, Estrogen receptor (Mus musculus); test: Anti-estrogenic activity as inhibition of estrone-stimulated uterine growth in mice at 50 mg/kg; assay type: functional, organism-based; design: dose 50 mg/kg; summary of the method: as §2
[6] = biological target: T1, Estrogen receptor (Mus musculus); test: Anti-estrogenic activity in mouse uterotrophic assay at 25 ug; assay type: functional; summary of the method: as §2
[7] = biological target: T1, Estrogen receptor (Mus musculus); test: Anti-estrogenic activity as inhibition of estrone-stimulated uterine growth in mice at 1 mg/kg; assay type: functional, organism-based; design: dose 1 mg/kg; summary of the method: as §2
[8] = biological target: T1, Estrogen receptor (Mus musculus); test: Anti-estrogenic activity as inhibition of estrone-stimulated uterine growth in mice at 250 mg/kg; assay type: functional, organism-based; design: dose 250 mg/kg; summary of the method: as §2
[9] = biological target: T1, Estrogen receptor (Mus musculus); test: Estrogenic activity in mouse uterotrophic assay at 0 ug; assay type: functional; design: unit not given here; summary of the method: as §1
[10] = biological target: T1, Estrogen receptor (Mus musculus); test: Anti-estrogenic activity in mouse uterotrophic assay at 100 ug; assay type: functional; design: unit not given here; summary of the method: as §2
[11] = biological target: T1, Estrogen receptor (Mus musculus); test: Anti-estrogenic activity in mouse uterotrophic assay at 1 ug; assay type: functional; design: unit not given here; summary of the method: as §2
[12] = biological target: T1, Estrogen receptor (Mus musculus); test: Estrogenic activity in mouse uterotrophic assay at 800 ug; assay type: functional; summary of the method: as §1
[13] = biological target: T1, Estrogen receptor (Mus musculus); test: Anti-estrogenic activity as inhibition of estrone-stimulated uterine growth in mice at 5 mg/kg; assay type: functional, organism-based; design: dose 5 mg/kg; summary of the method: as §2
[14] = biological target: T1, Estrogen receptor (Mus musculus); test: Estrogenic activity in mouse uterotrophic assay at 2 ug; assay type: functional; summary of the method: as §1
[15] = biological target: T1, Estrogen receptor (Mus musculus); test: Estrogenic activity in mouse uterotrophic assay at 240 ug; assay type: functional; summary of the method: as §1
[16] = biological target: T1, Estrogen receptor (Mus musculus); test: Anti-estrogenic activity as inhibition of estrone-stimulated uterine growth in mice at 100 mg/kg; assay type: functional, organism-based; design: dose 100 mg/kg; summary of the method: as §2
[17] = biological target: T1, Estrogen receptor (Mus musculus); test: Anti-estrogenic activity in mouse uterotrophic assay at 0 ug; assay type: functional; design: unit not given here; summary of the method: as §2
[18] = biological target: T1, Estrogen receptor (Mus musculus); test: Anti-estrogenic activity in mouse uterotrophic assay at 5 ug; assay type: functional; summary of the method: as §2
[19] = biological target: T1, Estrogen receptor (Mus musculus); test: Anti-estrogenic activity in mouse uterotrophic assay at 250 ug; assay type: functional; summary of the method: as §2
[20] = biological target: T1, Estrogen receptor (Mus musculus); test: Estrogenic activity in mouse uterotrophic assay at 16 ug; assay type: functional; summary of the method: as §1
[21] = biological target: T1, Estrogen receptor (Mus musculus); test: Anti-estrogenic activity in mouse uterotrophic assay at 50 ug; assay type: functional; summary of the method: as §2
[22] = biological target: T1, Estrogen receptor (Mus musculus); test: Estrogenic activity in mouse uterotrophic assay at 1 ug; assay type: functional; summary of the method: as §1
[23] = biological target: T1, Estrogen receptor (Mus musculus); test: Estrogenic activity in mouse uterotrophic assay at 100 ug; assay type: functional; design: unit not given here; summary of the method: as §1
[24] = biological target: T1, Estrogen receptor (Mus musculus); test: Estrogenic activity in mouse uterotrophic assay at 0.1 ug; assay type: functional; summary of the method: as §1
[25] = biological target: T1, Estrogen receptor (Mus musculus); test: Estrogenic activity in mouse uterotrophic assay at 1000 ug; assay type: functional; design: unit not given here; summary of the method: as §1
[26] = biological target: T1, Estrogen receptor (Mus musculus); test: Anti-estrogenic activity in mouse uterotrophic assay at 10 ug; assay type: functional; design: unit not given here; summary of the method: as §2
[27] = biological target: T1, Estrogen receptor (Mus musculus); test: Estrogenic activity in mouse uterotrophic assay at 10 ug; assay type: functional; design: unit not given here; summary of the method: as §1

T1 sequence (O08537 whole entry, looked up): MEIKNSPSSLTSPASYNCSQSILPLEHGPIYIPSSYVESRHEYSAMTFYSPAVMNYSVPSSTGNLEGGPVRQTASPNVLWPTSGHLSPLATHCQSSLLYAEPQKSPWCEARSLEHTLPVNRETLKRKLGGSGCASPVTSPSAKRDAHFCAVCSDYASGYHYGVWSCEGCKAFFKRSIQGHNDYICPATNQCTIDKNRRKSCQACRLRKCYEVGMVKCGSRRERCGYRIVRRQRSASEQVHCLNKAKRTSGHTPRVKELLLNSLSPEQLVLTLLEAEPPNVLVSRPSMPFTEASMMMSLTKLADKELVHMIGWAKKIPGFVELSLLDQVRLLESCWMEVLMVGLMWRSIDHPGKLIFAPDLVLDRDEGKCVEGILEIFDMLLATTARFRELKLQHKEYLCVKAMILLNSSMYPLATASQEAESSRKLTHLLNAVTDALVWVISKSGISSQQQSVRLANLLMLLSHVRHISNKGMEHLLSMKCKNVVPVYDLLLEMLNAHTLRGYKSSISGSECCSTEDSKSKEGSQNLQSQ
T1 sequence (P19785 whole entry, looked up): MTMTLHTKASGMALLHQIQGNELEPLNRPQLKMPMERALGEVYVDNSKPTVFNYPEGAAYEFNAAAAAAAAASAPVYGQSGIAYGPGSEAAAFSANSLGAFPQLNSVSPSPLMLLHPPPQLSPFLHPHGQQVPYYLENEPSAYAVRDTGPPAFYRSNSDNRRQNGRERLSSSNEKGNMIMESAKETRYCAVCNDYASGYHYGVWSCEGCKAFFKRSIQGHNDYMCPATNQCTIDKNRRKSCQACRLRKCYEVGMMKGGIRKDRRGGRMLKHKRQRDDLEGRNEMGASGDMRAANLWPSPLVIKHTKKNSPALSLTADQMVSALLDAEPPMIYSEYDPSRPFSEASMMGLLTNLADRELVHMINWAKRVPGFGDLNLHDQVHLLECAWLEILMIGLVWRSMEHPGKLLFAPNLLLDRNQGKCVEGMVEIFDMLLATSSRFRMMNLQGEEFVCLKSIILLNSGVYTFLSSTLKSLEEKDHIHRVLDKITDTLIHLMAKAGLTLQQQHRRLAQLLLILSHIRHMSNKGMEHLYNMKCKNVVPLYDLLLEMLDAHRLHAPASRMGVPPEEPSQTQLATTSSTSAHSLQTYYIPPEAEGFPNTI

SMILES: CCc1ccc(C(CC)C(CC)c2ccc(CC)c(O)c2)cc1O (stereo not given)
- RBA [1]: 0.04

SMILES: CCc1cc(C(CC)C(CC)c2ccc(O)c(CC)c2)ccc1O (stereo not given)
- RBA [1]: 1.2

SMILES: CCC(c1ccc(F)c(O)c1)C(CC)c1ccc(F)c(O)c1 (stereo not given)
- Activity [2]: 18.5
- inhibition [3]: 32%
- Activity [4]: 31.8
- inhibition [5]: 50%
- Activity [6]: 28.6
- inhibition [7]: 7%
- inhibition [8]: 51%
- Activity [9]: 8.7
- Activity [10]: 22.4
- RBA [1]: 1.1
- Activity [11]: 34.2
- Activity [12]: 32.6
- inhibition [13]: 25%
- Activity [14]: 8.9
- Activity [15]: 32.8
- inhibition [16]: 60%
- Activity [17]: 13.5
- Activity [18]: 30.2
- Activity [19]: 24.4
- Activity [20]: 25.4
- Activity [21]: 24.7

SMILES: CCC(c1cc(O)ccc1Cl)C(CC)c1cc(O)ccc1Cl (stereo not given)
- Activity [22]: 25.1
- Activity [23]: 41.6
- Activity [9]: 13.7
- Activity [10]: 41.5
- RBA [1]: 4.2
- Activity [11]: 40.6
- Activity [24]: 16.7
- Activity [25]: 38.5
- Activity [26]: 41
- Activity [17]: 13.7
- Activity [27]: 47.8

SMILES: CCC(c1cc(O)cc(O)c1)C(CC)c1cc(O)cc(O)c1 (stereo not given)
- RBA [1]: 0.01

SMILES: CCC(c1ccc(O)cc1Cl)C(CC)c1ccc(O)cc1Cl (stereo not given)
- RBA [1]: 2.2

SMILES: CCC(c1cc(O)cc(Cl)c1)C(CC)c1cc(O)cc(Cl)c1 (stereo not given)
- RBA [1]: 0.03

SMILES: CCC(c1ccc(O)c(C(C)=O)c1)C(CC)c1ccc(O)c(C(C)=O)c1 (stereo not given)
- RBA [1]: < 0.01

SMILES: CCC(c1ccc([N+](=O)[O-])c(O)c1)C(CC)c1ccc([N+](=O)[O-])c(O)c1 (stereo not given)
- RBA [1]: 0.02

SMILES: CC[C@H](c1ccc(O)cc1)[C@@H](CC)c1ccc(O)cc1
- RBA [1]: 27

SMILES: CCC(c1ccc(Br)c(O)c1)C(CC)c1ccc(Br)c(O)c1 (stereo not given)
- RBA [1]: 0.03

SMILES: CCOCc1ccc(C(CC)C(CC)c2ccc(COCC)c(O)c2)cc1O (stereo not given)
- RBA [1]: < 0.01

SMILES: CCOCc1cc(C(CC)C(CC)c2ccc(O)c(COCC)c2)ccc1O (stereo not given)
- RBA [1]: 0.18

SMILES: CCC(c1cc(O)ccc1O)C(CC)c1cc(O)ccc1O (stereo not given)
- RBA [1]: < 0.01

SMILES: CCC(c1ccc(O)c(CO)c1)C(CC)c1ccc(O)c(CO)c1 (stereo not given)
- RBA [1]: 0.71

SMILES: CCC(c1ccc(O)c(Br)c1)C(CC)c1ccc(O)c(Br)c1 (stereo not given)
- RBA [1]: 0.25

SMILES: CCC(c1ccc(O)cc1C)C(CC)c1ccc(O)cc1C (stereo not given)
- RBA [1]: 8.5

SMILES: CCC(c1ccc(O)c(N)c1)C(CC)c1ccc(O)c(N)c1 (stereo not given)
- RBA [1]: 5.6

SMILES: CCC(c1ccc(O)c([N+](=O)[O-])c1)C(CC)c1ccc(O)c([N+](=O)[O-])c1 (stereo not given)
- RBA [1]: 0.14

SMILES: CCC(c1ccc(C(C)=O)c(O)c1)C(CC)c1ccc(C(C)=O)c(O)c1 (stereo not given)
- RBA [1]: < 0.01
